Activity calls are given as the source filed them. The calls are words filed in the database; no cut-off is given here.
Legend:
Rattus norvegicus [1] = test: AUC (0 to t) in Sprague-Dawley rat at 150 mg/kg, po by LC-MS/MS analysis; format: ADME, organism-based; settings: in vivo
How it was run: (§1)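 Male Sprague-Dawley rats (220-350 g) given a single dose, IV 30 mg/kg or PO 150 mg/kg. Heparinized blood sampled at 2 min-8 h (IV) or 5 min-12 h (PO). Plasma protein-precipitated with acetonitrile/MeOH containing buspirone internal standard. Drug quantified by LC/MS-MS, parameters from non-compartmental analysis. n = 5 per curve.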

[2] = target: T1, Transforming growth factor beta-1 proprotein/Mothers against decapentaplegic homolog 3 (Mus musculus) (UniProt P04202+Q8BUN5); test: Inhibition of TGF-beta1/smad3 signaling pathway in mouse NIH/3T3 cell extract assessed as decrease in alpha-SMA protein expression at 10 uM after 24 hrs by Western blot analysis
T1 sequence (P04202 279-390 limits assumed): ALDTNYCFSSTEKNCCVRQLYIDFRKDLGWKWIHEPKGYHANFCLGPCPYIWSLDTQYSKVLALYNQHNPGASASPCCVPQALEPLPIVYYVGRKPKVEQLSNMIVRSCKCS
T1 sequence (Q8BUN5 2-425 partner limits assumed): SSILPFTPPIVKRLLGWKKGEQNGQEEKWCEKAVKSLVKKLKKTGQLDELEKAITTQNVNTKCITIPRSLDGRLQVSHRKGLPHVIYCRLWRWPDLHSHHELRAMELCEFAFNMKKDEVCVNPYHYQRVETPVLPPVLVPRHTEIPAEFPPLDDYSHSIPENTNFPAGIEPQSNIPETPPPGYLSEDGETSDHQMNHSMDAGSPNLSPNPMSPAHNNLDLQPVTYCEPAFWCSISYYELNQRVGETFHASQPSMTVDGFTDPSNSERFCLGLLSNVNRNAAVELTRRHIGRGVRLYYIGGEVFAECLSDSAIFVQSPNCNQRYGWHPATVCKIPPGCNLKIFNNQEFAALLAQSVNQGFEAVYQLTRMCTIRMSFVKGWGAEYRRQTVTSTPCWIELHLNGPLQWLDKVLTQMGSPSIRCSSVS

Mus musculus [3] = test: In vivo inhibition of TGF-beta1/smad3 signaling pathway in bleomycin-induced pulmonary fibrosis in C57BL/6 mouse model assessed as decrease in smad3 phosphorylation level in lung tissue at 100 mg/kg, po qd administered from day 7 to 14 by immunohistochemical analysis; format: functional, organism-based
How it was run: (§2)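 Lungs from bleomycin-challenged C57BL/6 mice (2 U/kg intratracheal; 100 mg/kg daily, days 7-14) were paraffin-embedded and dewaxed. Citrate (0.01 M) microwave antigen retrieval, then 5% serum block. Primary antibodies overnight at 4 °C: α-SMA 1:200, collagen I 1:100, p-Smad3 1:50. Secondary antibody 1 h at room temperature, then hematoxylin counterstain and microscopy.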

[4] = target: T1, Transforming growth factor beta-1 proprotein/Mothers against decapentaplegic homolog 3 (Mus musculus); test: Inhibition of TGF-beta1/smad3 signaling pathway in mouse NIH/3T3 cell extract assessed as decrease in Smad3 phosphorylation at 10 uM after 30 mins by Western blot analysis; format: protein assay
Mus musculus [5] = test: In vivo inhibition of TGF-beta1/smad3 signaling pathway in bleomycin-induced pulmonary fibrosis in C57BL/6 mouse model assessed as decrease in smad3 phosphorylation in lung tissue at 100 mg/kg, po qd administered from day 7 to 14 by Western blot analysis; format: functional, organism-based
Mus musculus [6] = test: Antifibrotic activity in bleomycin-induced pulmonary fibrosis in C57BL/6 mouse model assessed as decrease in ECM production at 100 mg/kg, po qd administered from day 7 to 14 by hematoxylin-eosin staining based fluorescence microscopy; format: functional, organism-based
How it was run: (§3)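 Male C57BL/6 mice (7-8 weeks, n=5/group) given intratracheal bleomycin 2 U/kg under chloral hydrate anaesthesia. Dosing at 100 mg/kg daily from day 7 to day 14, sacrifice at day 14. Left lungs formalin-fixed, paraffin-embedded, 5 µm sections HE-stained. Fibrosis ratio taken as fibrotic-region pixels over total lung pixels.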

Mus musculus [7] = test: Antifibrotic activity in bleomycin-induced pulmonary fibrosis in C57BL/6 mouse model assessed as decrease in collagen content in lung at 100 mg/kg, po qd administered from day 7 to 14 by spectrophotometric method; format: functional, organism-based
How it was run: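 Bleomycin model as above: 2 U/kg intratracheal in male C57BL/6 mice, 100 mg/kg daily from day 7 to day 14. Right lungs collected at day 14, dried and acid-hydrolysed, filtered, and pH adjusted to 6.5-8.0. Hydroxyproline then measured by chloramine-T spectrophotometry.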

[8] = Tmax in Sprague-Dawley rat at 150 mg/kg, po by LC-MS/MS analysis; format: ADME, organism-based; settings: in vivo; how it was run: as §1
Rattus norvegicus [9] = test: AUC (0 to infinity) in Sprague-Dawley rat at 30 mg/kg, iv by LC-MS/MS analysis; format: ADME, organism-based; design: dose 30 mg/kg, time infinity, route intravenous; settings: in vivo; how it was run: as §1
Mus musculus [10] = test: In vivo inhibition of TGF-beta1/smad3 signaling pathway in bleomycin-induced pulmonary fibrosis in C57BL/6 mouse model assessed as decrease in Col1 level in lung tissue at 100 mg/kg, po qd administered from day 7 to 14 by immunohistochemical analysis; format: functional, organism-based; how it was run: as §2
[11] = Stability in rat plasma assessed as parent compound remaining after 3 hrs by LC-MS/MS analysis; format: ADME, cell-free; settings: read-out: Stability
How it was run: (§4)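 Compound solution (1 mM stock) added 1:100 into blank plasma and incubated at 37 °C for up to 12 h. Aliquots quenched in acetonitrile/MeOH with buspirone internal standard and centrifuged. Parent compound and released products quantified by LC/MS-MS.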

[12] = Cmax in Sprague-Dawley rat at 150 mg/kg, po by LC-MS/MS analysis; format: ADME, organism-based; design: dose 150 mg/kg, route oral; settings: in vivo; how it was run: as §1
Mus musculus [13] = test: In vivo inhibition of TGF-beta1/smad3 signaling pathway in bleomycin-induced pulmonary fibrosis in C57BL/6 mouse model assessed as decrease in Col1 protein expression level in lung tissue at 100 mg/kg, po qd administered from day 7 to 14 by Western blot analysis; format: functional, organism-based
Mus musculus [14] = test: Toxicity in C57/BL6 mouse assessed as mouse survival at 1 to 5 g/kg administered orally via gavage as single dose; format: organism-based; settings: in vivo, po
How it was run: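 Male-unspecified C57BL/6 mice, 20-22 g; single oral gavage dose at 1, 2, 3, 4 and 5 g/kg, n = 10; survival recorded.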

[15] = target: T1, Transforming growth factor beta-1 proprotein/Mothers against decapentaplegic homolog 3 (Mus musculus); test: Inhibition of TGF-beta1/smad3 signaling pathway in mouse NIH/3T3 cells assessed as decrease in ECM production at 10 uM after 24 hrs; format: cell-based
Mus musculus [16] = test: In vivo inhibition of TGF-beta1/smad3 signaling pathway in bleomycin-induced pulmonary fibrosis in C57BL/6 mouse model assessed as decrease in alpha-SMA level in lung tissue at 100 mg/kg, po qd administered from day 7 to 14 by immunohistochemical analysis; format: functional, organism-based; how it was run: as §2
Mus musculus [17] = test: Toxicity in C57/BL6 mouse assessed as appearance of systemic symptoms at 2 g/kg administered orally via gavage daily as single dose for 30 days; format: organism-based; settings: in vivo, po, 2000 mg/kg, 720 h
How it was run: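 C57BL/6 mice given compound by oral gavage at 2 g/kg once daily for 30 days (n=10) and observed for systemic symptoms and deaths.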

Mus musculus [18] = test: Antifibrotic activity in bleomycin-induced pulmonary fibrosis in C57BL/6 mouse model assessed as fibrotic area in lungs at 100 mg/kg, po qd administered from day 7 to 14 by hematoxylin-eosin staining based fluorescence microscopy; format: functional; how it was run: as §3
[19] = target: T2, Transforming growth factor beta-1 proprotein/Mothers against decapentaplegic homolog 3 (Homo sapiens) (UniProt P84022+P01137); test: Inhibition of TGF-beta1/smad3 signaling pathway in human HFL cell extract assessed as decrease in alpha-SMA protein expression at 10 uM after 24 hrs by Western blot analysis
T2 sequence (P01137 whole entry, looked up): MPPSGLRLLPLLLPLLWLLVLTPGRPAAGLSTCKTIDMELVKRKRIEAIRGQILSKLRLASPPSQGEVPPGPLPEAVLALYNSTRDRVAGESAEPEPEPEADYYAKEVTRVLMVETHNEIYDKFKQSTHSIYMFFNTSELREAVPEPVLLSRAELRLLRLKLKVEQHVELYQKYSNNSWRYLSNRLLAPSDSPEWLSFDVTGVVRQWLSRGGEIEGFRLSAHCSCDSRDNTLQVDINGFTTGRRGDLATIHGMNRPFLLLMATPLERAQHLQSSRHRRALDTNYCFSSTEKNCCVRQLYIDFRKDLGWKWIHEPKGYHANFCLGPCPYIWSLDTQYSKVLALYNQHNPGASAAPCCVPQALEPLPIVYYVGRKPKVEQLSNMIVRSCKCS
T2 sequence (P84022 whole entry, looked up): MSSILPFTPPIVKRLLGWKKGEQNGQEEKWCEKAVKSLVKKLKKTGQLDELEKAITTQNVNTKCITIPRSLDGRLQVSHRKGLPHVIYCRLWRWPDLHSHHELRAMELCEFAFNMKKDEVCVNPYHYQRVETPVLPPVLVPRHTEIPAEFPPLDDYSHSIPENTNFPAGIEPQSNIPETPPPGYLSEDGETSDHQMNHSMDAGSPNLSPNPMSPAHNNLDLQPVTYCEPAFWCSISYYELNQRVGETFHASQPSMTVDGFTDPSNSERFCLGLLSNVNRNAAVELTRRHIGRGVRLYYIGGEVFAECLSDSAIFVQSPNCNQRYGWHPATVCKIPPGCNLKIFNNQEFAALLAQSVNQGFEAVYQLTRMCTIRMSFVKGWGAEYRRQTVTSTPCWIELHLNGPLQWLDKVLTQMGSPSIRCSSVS
How it was run: (§5)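 HFL1 human lung fibroblasts given TGF-β1 (5 ng/mL) with or without compound at 10 µM: 24 h for α-SMA (cell lysate) and collagen I (medium), 30 min for p-Smad3. RIPA lysis with phosphatase inhibitor, then Western blot. Band density normalized to β-actin. n=3.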

[20] = Drug metabolism in rat plasma assessed as (1aR,2S,5aR,6aR,9aR,9bS)-2,5a-Dimethyl-9-methyleneoctahydro-2H-oxireno[2',3':4,4a]naphtho[2,3-b]furan-8(9H)-one formation after 12 hrs by LC-MS/MS analysis; format: ADME, cell-free; how it was run: as §4
Rattus norvegicus [21] = test: AUC (0 to infinity) in Sprague-Dawley rat at 150 mg/kg, po by LC-MS/MS analysis; format: ADME, organism-based; design: dose 150 mg/kg, time infinity, route oral; settings: in vivo; how it was run: as §1
[22] = Cmax in Sprague-Dawley rat at 30 mg/kg, iv by LC-MS/MS analysis; format: ADME, organism-based; design: dose 30 mg/kg, route intravenous; settings: in vivo; how it was run: as §1
[23] = Oral bioavailability in Sprague-Dawley rat at 150 mg/kg by LC-MS/MS analysis; format: ADME, organism-based; settings: in vivo; how it was run: as §1
Rattus norvegicus [24] = test: AUC (0 to t) in Sprague-Dawley rat at 30 mg/kg, iv by LC-MS/MS analysis; format: ADME, organism-based; settings: in vivo; how it was run: as §1
[25] = target: T1, Transforming growth factor beta-1 proprotein/Mothers against decapentaplegic homolog 3 (Mus musculus); test: Inhibition of TGF-beta1/smad3 signaling pathway in mouse NIH/3T3 cells after 18 hrs by CAGA-luciferase reporter gene assay; format: cell-based
[26] = target: T2, Transforming growth factor beta-1 proprotein/Mothers against decapentaplegic homolog 3 (Homo sapiens); test: Inhibition of TGF-beta1/smad3 signaling pathway in human HFL cells assessed as decrease in smad3 phosphorylation at 10 uM after 30 mins by Western blot analysis; format: cell-based; how it was run: as §5
[27] = Tmax in Sprague-Dawley rat at 30 mg/kg, iv by LC-MS/MS analysis; format: ADME, organism-based; settings: in vivo; how it was run: as §1
[28] = Half life in Sprague-Dawley rat at 30 mg/kg, iv by LC-MS/MS analysis; format: ADME, organism-based; settings: in vivo; how it was run: as §1
Mus musculus [29] = test: Toxicity in C57/BL6 mouse assessed as mouse survival at 2 g/kg administered orally via gavage daily as single dose for 7 days; format: organism-based; settings: in vivo, po, 2000 mg/kg, 168 h
How it was run: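 C57BL/6 mice, 20-22 g, dosed by oral gavage once daily at 2 g/kg for 7 days, n = 10; survival recorded.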

[30] = target: T2, Transforming growth factor beta-1 proprotein/Mothers against decapentaplegic homolog 3 (Homo sapiens); test: Inhibition of TGF-beta1/smad3 signaling pathway in human HFL cells assessed as decrease in Col1 protein expression level at 10 uM after 24 hrs by Western blot analysis; format: cell-based; how it was run: as §5
[31] = Half life in Sprague-Dawley rat at 150 mg/kg, po by LC-MS/MS analysis; format: ADME, organism-based; settings: in vivo; how it was run: as §1
[32] = Drug metabolism in rat plasma assessed as (3aR,4aR,5R,6R,8aR,9aR)-6-Hydroxy-8a-methyl-3-methylenedecahydro-2H-spiro[naphtho[2,3-b]furan-5,2'-oxiran]-2-one formation after 12 hrs by LC-MS/MS analysis; format: ADME, cell-free; how it was run: as §4

Structure (SMILES) | AUCt (Rattus norvegicus [1]) [ng·h/mL] | inhibition [2] | inhibition (Mus musculus [3]) | inhibition [4] | inhibition (Mus musculus [5]) | Activity (Mus musculus [6]) | Activity (Mus musculus [7]) | Tmax [8] [min] | AUC (Rattus norvegicus [9]) [ng·h/mL] | inhibition (Mus musculus [10]) | remaining at 3 h [11] [%] | Cmax [12] [ng/mL] | inhibition (Mus musculus [13]) | Activity (Mus musculus [14]) | inhibition [15] | inhibition (Mus musculus [16]) | Activity (Mus musculus [18]) [%] | inhibition [19] | AUC (Rattus norvegicus [21]) [ng·h/mL] | Cmax [22] [ng/mL] | further results
C[C@H]1CCC[C@]2(C)C[C@H]3OC(=O)[C@@H](CN(C)C)[C@H]3[C@@H]3O[C@@]132.O=C(O)/C=C/C(=O)O | 37600 | Active | Active | Active | Active | Active | Active | 30 | 10000 | Active | > 50 | 18500 | Active | Non-Toxic | Active | Active | 71.8 | Active | 37800 | 17500 | Activity (Mus musculus [17]): Non-Toxic; Drug metabolism [20]: Metabolite_Detected; bioavailability [23]: 75%; AUCt (Rattus norvegicus [24]): 10000 ng·h/mL; inhibition [25]: Dose-dependent effect; inhibition [26]: Active; Tmax [27]: 2 min; half-life [28]: 73 min; Activity (Mus musculus [29]): Non-Toxic; inhibition [30]: Active; half-life [31]: 85 min
CN(C)C[C@@H]1C(=O)O[C@@H]2C[C@@]3(C)CC[C@@H](O)[C@]4(CO4)[C@@H]3C[C@H]12.O=C(O)/C=C/C(=O)O | 171000 | Active | Active | Active | Active | Active | Active | 42 | 44900 | Active | > 50 | 62300 | Active | Non-Toxic | Active | Active | 60.5 | Active | 174000 | 22700 | Drug metabolism [32]: Metabolite_Detected; bioavailability [23]: 78%; AUCt (Rattus norvegicus [24]): 43800 ng·h/mL; inhibition [25]: Dose-dependent effect; inhibition [26]: Active; Tmax [27]: 17 min; half-life [28]: 81 min; Activity (Mus musculus [29]): Non-Toxic; inhibition [30]: Active; half-life [31]: 121 min
